Data on 27 compounds can be found in ChEMBL document CHEMBL3870349, “Novel 3-methylindoline inhibitors of EZH2: Design, synthesis and SAR” (Bioorg Med Chem Lett, 2017).

For data set [1], the target named is Histone-lysine N-methyltransferase EZH2 (Homo sapiens, UniProt Q15910). Kind of data set: Inhibition of human wild type EZH2 using histone H3 as substrate after 1 hr in presence of 3H-SAM by filter paper detection analysis. The method in brief:
(§1)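 Each HMT complex was incubated with 3H-SAM (tritiated S-adenosyl-L-methionine) and histone H3 as substrate. An IC50 curve was generated for each compound.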

In data set [2] the target is T1, Histone-lysine N-methyltransferase EZH1 (Homo sapiens, UniProt Q92800).
T1 sequence (Q92800 whole entry): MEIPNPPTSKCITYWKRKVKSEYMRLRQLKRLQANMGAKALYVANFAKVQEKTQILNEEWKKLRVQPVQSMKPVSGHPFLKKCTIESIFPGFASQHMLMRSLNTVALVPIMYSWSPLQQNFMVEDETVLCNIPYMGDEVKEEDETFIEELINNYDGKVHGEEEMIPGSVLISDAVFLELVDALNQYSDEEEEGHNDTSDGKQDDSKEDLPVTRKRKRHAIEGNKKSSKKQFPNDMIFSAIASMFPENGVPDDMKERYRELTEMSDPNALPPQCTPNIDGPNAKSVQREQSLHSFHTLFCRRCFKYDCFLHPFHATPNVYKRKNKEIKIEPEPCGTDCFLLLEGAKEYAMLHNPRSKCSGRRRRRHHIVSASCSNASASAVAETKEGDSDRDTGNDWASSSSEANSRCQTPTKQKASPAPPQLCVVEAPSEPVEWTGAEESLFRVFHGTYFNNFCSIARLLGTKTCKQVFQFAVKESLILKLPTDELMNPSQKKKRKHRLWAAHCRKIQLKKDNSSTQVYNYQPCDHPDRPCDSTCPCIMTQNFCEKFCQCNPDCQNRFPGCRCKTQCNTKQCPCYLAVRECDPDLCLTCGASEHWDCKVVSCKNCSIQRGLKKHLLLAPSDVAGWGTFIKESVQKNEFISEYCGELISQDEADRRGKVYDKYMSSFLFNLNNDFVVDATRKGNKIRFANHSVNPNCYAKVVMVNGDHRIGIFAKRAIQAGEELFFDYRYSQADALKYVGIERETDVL
The experiment in a line: Inhibition of human EZH1 complex using histone H3 as substrate after 1 hr in presence of 3H-SAM by filter paper detection analysis. The method in brief: as §1

Data set [3] addresses Histone-lysine N-methyltransferase EZH2 (Homo sapiens, UniProt Q15910, Y641F). The experiment in a line: Inhibition of human EZH2 Y641F mutant using histone H3 as substrate after 1 hr in presence of 3H-SAM by filter paper detection analysis. The method in brief: as §1
Data set [4] in a line: Kinetic solubility of compound in PBS buffer at pH 7.4 after 1 hr by micro-plate nephelometric analysis. Format: physicochemical. Conditions: read-out: Kinetic_solubility.
The nature of data set [5]: Oxidative metabolic stability in mouse liver microsomes assessed as amount of parent compound remaining at 1 uM after 30 mins by LC-MS/MS. Format: ADME. Conditions: read-out: Stability. A general note: Microsomes from liver hold many membrane-bound enzymes, among them those of drug oxidation.
Data set [6] can be described thus: Oxidative metabolic stability in human liver microsomes assessed as amount of parent compound remaining at 1 uM after 30 mins by LC-MS/MS. Format: ADME. Conditions: read-out: Stability.

As usually defined, the IC50 is the concentration that gives 50% inhibition.

≈ marks a conversion by molar mass, not a printed value.

Sequence of Histone-lysine N-methyltransferase EZH2 (Homo sapiens, UniProt Q15910) (Q15910 whole entry): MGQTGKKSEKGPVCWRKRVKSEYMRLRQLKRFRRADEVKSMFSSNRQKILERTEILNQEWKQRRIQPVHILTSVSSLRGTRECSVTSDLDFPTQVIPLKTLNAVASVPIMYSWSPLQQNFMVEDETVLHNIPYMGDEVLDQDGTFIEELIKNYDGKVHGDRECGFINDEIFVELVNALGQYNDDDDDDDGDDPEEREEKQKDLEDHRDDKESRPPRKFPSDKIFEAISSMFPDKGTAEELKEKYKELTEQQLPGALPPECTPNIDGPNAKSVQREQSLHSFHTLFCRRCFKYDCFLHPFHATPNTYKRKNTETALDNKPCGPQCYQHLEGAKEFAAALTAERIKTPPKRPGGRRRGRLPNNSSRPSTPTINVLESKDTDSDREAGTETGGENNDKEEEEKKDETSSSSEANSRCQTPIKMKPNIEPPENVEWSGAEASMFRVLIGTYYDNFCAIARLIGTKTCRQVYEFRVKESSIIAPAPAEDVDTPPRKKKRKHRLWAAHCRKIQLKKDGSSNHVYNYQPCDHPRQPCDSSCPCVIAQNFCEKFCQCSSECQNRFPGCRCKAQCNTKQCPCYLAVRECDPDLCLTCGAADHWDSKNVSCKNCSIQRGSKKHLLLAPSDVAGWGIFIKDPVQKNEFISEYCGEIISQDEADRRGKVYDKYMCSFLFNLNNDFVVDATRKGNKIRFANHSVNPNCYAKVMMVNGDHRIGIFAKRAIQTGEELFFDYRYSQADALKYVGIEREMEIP
Sequence of Histone-lysine N-methyltransferase EZH2 (Homo sapiens, UniProt Q15910, Y641F) (Q15910 whole entry Y641F): as the sequence (Q15910 whole entry) above, with Y641F counted along it

Take `Cc1cc(C)c(CNC(=O)c2cc(C#N)cc3c2C(C)CN3C2CCCC2)c(=O)[nH]1` (stereo in doubt; 28e1): the IC50 was 27 nM in data set [1], 4440 nM in data set [2] and 185 nM in data set [3]. Consider `Cc1cc(C)c(CNC(=O)c2cc(C#N)cc3c2CCN3C(C)C)c(=O)[nH]1`, for which, in data set [1], the IC50 worked out at 26600 nM.

As to `Cc1cc(C)c(CNC(=O)c2cc(-c3ccc(N4CCNCC4)nc3)cc3c2C(C)CN3C2CCOCC2)c(=O)[nH]1` (stereo in doubt; 41e2), in data set [1], the half-maximal inhibitory concentration (IC50) stood at 2150 nM. Take `Cc1cc(C)c(CNC(=O)c2cc(-c3ccc(N4CCNCC4)nc3)cc3c2C(C)CN3C2CCCC2)c(=O)[nH]1` (stereo in doubt; 40e2): in data set [1], the IC50 was 378 nM. Regarding `CCN(c1cc(-c2ccc(CN3CCOCC3)cc2)cc(C(=O)NCc2c(C)cc(C)[nH]c2=O)c1C)C1CCOCC1` [TAZEMETOSTAT], the solubility kinetic at 1 h in data set [4] turned out to be 28 µM (≈ 16 µg/mL). The results for the remaining at 0.5 h, 1 µM in data set [5] and in data set [6] were 39% and 25%, respectively. As to `Cc1cc(C)c(CNC(=O)c2cc(-c3cnc(N4CCNCC4)c4ccccc34)cc3c2C(C)CN3C2CCOCC2)c(=O)[nH]1` (stereo in doubt; 36e1), the IC50 in data set [1] came to 17 nM; in data set [2], 1560 nM; in data set [3], 304 nM. On to `Cc1cc(C)c(CNC(=O)c2cc(C#N)cc3c2C(C)CN3C(C)C)c(=O)[nH]1` (stereo in doubt; 27e2), for which, in data set [1], the IC50 is over 100000 nM. For the compound `Cc1cc(C)c(CNC(=O)c2cc(-c3ccc(N4CCNCC4)nc3)cc3c2C(C)CN3C2CCCC2)c(=O)[nH]1` (stereo in doubt; 40e1), the concentration for half-maximal inhibition (IC50) was 21 nM in data set [1], 1350 nM in data set [2] and 505 nM in data set [3]. Take `Cc1cc(C)c(CNC(=O)c2cc(C#N)cc3c2CCN3C2CCCC2)c(=O)[nH]1`: the IC50 in data set [1] came to 571 nM. For `Cc1cc(C)c(CNC(=O)c2cc(-c3cnc(N4CCNCC4)c4ccccc34)cc3c2C(C)CN3C2CCOCC2)c(=O)[nH]1` (stereo in doubt; 36e2), the IC50 in data set [1] amounted to 540 nM. On the same count and under the same terms, for `Cc1cc(C)c(CNC(=O)c2cc(-c3ccc(CN4CCOCC4)cc3)cc3c2C(C)CN3CC2CC2)c(=O)[nH]1` (stereo in doubt; 31e1) the value was 375 nM; for `Cc1cc(C)c(CNC(=O)c2cc(-c3ccc(CN4CCOCC4)cc3)cc3c2C(C)CN3CC2CC2)c(=O)[nH]1` (stereo in doubt; 31e2), 15200 nM. As to `Cc1cc(C)c(CNC(=O)c2cc(-c3ccc(N4CCNCC4)nc3)cc3c2C(C)CN3C2CCOCC2)c(=O)[nH]1` (stereo in doubt; 41e1), the solubility kinetic at 1 h in data set [4] was 75 µM (≈ 41.8 µg/mL). Moreover, the figures for the 50% inhibitory concentration (IC50) in data set [1], in data set [2] and in data set [3] were 11 nM, 1980 nM and 578 nM, respectively. Moreover, the remaining at 0.5 h, 1 µM in data set [5] is 95%; in data set [6], 83%. `Cc1cc(C)c(CNC(=O)c2cc(-c3ccc(CN4CCOCC4)cc3)cc3c2C(C)CN3C2CCOCC2)c(=O)[nH]1` (stereo in doubt; 34e1): the solubility kinetic at 1 h in data set [4] was 75 µM (≈ 42.8 µg/mL). Besides, the IC50 in data set [1] turned out to be 29 nM; in data set [2], 3340 nM; in data set [3], 975 nM. The remaining at 0.5 h, 1 µM in data set [5] turned out to be 58%; in data set [6] it was 62%. For the compound `Cc1cc(C)c(CNC(=O)c2cc(-c3ccc(N4CCNCC4)nc3)cc3c2C(C)CN3C(C)C)c(=O)[nH]1` (stereo in doubt; 39e1), the 50% inhibitory concentration (IC50) was 17 nM in data set [1], 1870 nM in data set [2] and 622 nM in data set [3]. For `Cc1cc(C)c(CNC(=O)c2cc(-c3cnc(N4CCNCC4)nc3)cc3c2C(C)CN3C2CCOCC2)c(=O)[nH]1` (stereo in doubt; 45e2), the IC50 in data set [1] turned out to be 2160 nM. As for `Cc1cc(C)c(CNC(=O)c2cc(C#N)cc3c2C(C)CN3C2CCCC2)c(=O)[nH]1` (stereo in doubt; 28e2), the half-maximal inhibitory concentration (IC50) in data set [1] was over 100000 nM. For `Cc1cc(C)c(CNC(=O)c2cc(-c3ccc(CN4CCOCC4)cc3)cc3c2C(C)CN3C(C)C)c(=O)[nH]1` (stereo in doubt; 30e1), the IC50 was 47 nM in data set [1], 2710 nM in data set [2] and 518 nM in data set [3]. For `Cc1cc(C)c(CNC(=O)c2cc(C#N)cc3c2CCN3C2CCOCC2)c(=O)[nH]1`, the half-inhibitory concentration (IC50) in data set [1] came to 15700 nM. Take `Cc1cc(C)c(CNC(=O)c2cc(-c3ccc(CN4CCOCC4)cc3)cc3c2CCN3C2CCOCC2)c(=O)[nH]1`: the half-maximal inhibitory concentration (IC50) in data set [1] was found to be 237 nM. Consider `Cc1cc(C)c(CNC(=O)c2cc(-c3ccc(CN4CCOCC4)cc3)cc3c2C(C)CN3C2CCCC2)c(=O)[nH]1` (stereo in doubt; 33e2), for which the half-maximal inhibitory concentration (IC50) in data set [1] was 448 nM. Regarding `Cc1cc(C)c(CNC(=O)c2cc(-c3cnc(N4CCNCC4)nc3)cc3c2C(C)CN3C2CCOCC2)c(=O)[nH]1` (stereo in doubt; 45e1), in data set [1], the half-inhibitory concentration (IC50) came to 98 nM. Same read-out and setting: for `Cc1cc(C)c(CNC(=O)c2cc(-c3ccc(N4CCNCC4)nc3)cc3c2C(C)CN3C(C)C)c(=O)[nH]1` (stereo in doubt; 39e2) the value was 1080 nM. In the case of `Cc1cc(C)c(CNC(=O)c2cc(-c3ccc(CN4CCOCC4)cc3)cc3c2C(C)CN3C(C)C)c(=O)[nH]1` (stereo in doubt; 30e2), in data set [1], the IC50 came to 4140 nM. For the compound `Cc1cc(C)c(CNC(=O)c2cc(-c3ccc(CN4CCOCC4)cc3)cc3c2C(C)CN3C2CCOCC2)c(=O)[nH]1` (stereo in doubt; 34e2), in data set [1], the IC50 came out at 6980 nM. For the compound `Cc1cc(C)c(CNC(=O)c2cc(C#N)cc3c2C(C)CN3C(C)C)c(=O)[nH]1` (stereo in doubt; 27e1), the IC50 was determined as 88 nM in data set [1], 7750 nM in data set [2] and 478 nM in data set [3]. Regarding `Cc1cc(C)c(CNC(=O)c2cc(-c3ccc(CN4CCOCC4)cc3)cc3c2C(C)CN3C2CCCC2)c(=O)[nH]1` (stereo in doubt; 33e1), the IC50 amounted to 24 nM in data set [1], 2650 nM in data set [2] and 902 nM in data set [3].
